Results reported in ChEMBL document CHEMBL1926548, “Synthesis and study of new paramagnetic resveratrol analogues” (Bioorg Med Chem, 2011).
The source made the active and inactive calls. No cut-off for these calls is given here.

What was measured:
[1] = Antioxidant activity in 0.05 M phosphate buffered saline assessed as trolox equivalents of ABTS radical scavenging activity after 6 mins by TEAC assay; assay type: functional
Procedure, shortened: (§1)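 ABTS (7 mM in water) reacted with 2.45 mM persulfate (final) for 12–16 h in the dark at room temperature. Diluted in ethanol or 0.05 M PBS pH 7.4 to A734 0.70 ± 0.02. Compound added at 2.5–12.5 µM, read at 734 nm after 6 min at 25 °C. TEAC = slope of % inhibition vs concentration divided by Trolox slope. Three independent experiments.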

[2] = Antioxidant activity in ethyl alcohol assessed as trolox equivalents of ABTS radical scavenging activity after 6 mins by TEAC assay; assay type: functional; procedure, shortened: as §1
RAW264.7 [3] = assay: Antiinflammatory activity in mouse RAW264.7 cells assessed as inhibition of LPS-induced nitrite production after 24 hrs by Griess method; assay type: functional, cell-based
Procedure, shortened: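 Seeding, medium, overnight culture and treatment as for ROS: LPS 100 ng/mL plus compound at 12.5–100 µM for 24 h. Culture medium mixed with an equal volume of Griess reagent (1% sulphanilamide, 0.1% naphthylethylenediamide, 5% phosphoric acid). Absorbance read at 550 nm and expressed as % of LPS-only mean. n = 6, three repeats.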

RAW264.7 [4] = assay: Antiinflammatory activity in mouse RAW264.7 cells assessed as inhibition of LPS-induced ROS production after 24 hrs using DCFH-DA by fluorescent microplate reader; assay type: functional, cell-based
Procedure, shortened: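 Cells seeded 5*10^4/well and kept overnight at 37 °C, 5% CO2 in DMEM with 10% heat-inactivated FCS and L-glutamine. Fresh medium, then LPS (E. coli 0127:B8, 100 ng/mL) with or without compound (12.5–100 µM) for 24 h. C400 (2 µg/mL) added for a further 2 h. Fluorescence read at ex 485/em 555 nm. Reported as % of LPS-only mean. n = 6, three repeats.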

RAW264.7 [5] = assay: Antiinflammatory activity in mouse RAW264.7 cells assessed as inhibition of LPS-induced TNF-alpha production at 50 uM after 1.5 hrs by ELISA; assay type: functional, cell-based
Procedure, shortened: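 Cells seeded 2*10^5/well and cultured overnight as above. Fresh medium, then LPS (100 ng/mL) alone or with compound for 1.5 h. TNFα in medium measured with a mouse TNFα ELISA kit, read at 450 nm. Reported as % of LPS-only mean. n = 3, three repeats. Groups compared at p<0.05.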

Structure (SMILES)	Ratio [1]	Ratio [2]	inhibition (RAW264.7 [3])	inhibition (RAW264.7 [4])	inhibition (RAW264.7 [5])
CC1(C)C=C(/C=C/C2=CC(C)(C)N(O)C(C)(C)C2)CC(C)(C)N1O	0.37	–	–	–	–
CC1(C)C=C(/C=C/C2=CC(C)(C)N([O])C(C)(C)C2)CC(C)(C)N1[O]	–	0.22	Dose-dependent effect	Dose-dependent effect	Active
COc1ccc(/C=C/c2cc(OC)cc(OC)c2)cc1	–	0.04	–	–	–
CC1(C)c2ccc(/C=C/c3cc(O)cc(O)c3)cc2C(C)(C)N1O	0.67	–	–	–	–
CC1(C)c2ccc(/C=C/c3cc(O)cc(O)c3)cc2C(C)(C)N1[O]	–	0.98	Dose-dependent effect	Dose-dependent effect	Active
CC1(C)C(c2ccc(O)cc2)=C(c2cc(O)cc(O)c2)C(C)(C)N1[O]	–	1.02	Dose-dependent effect	Dose-dependent effect	inactive
COc1cc(/C=C/C2=CC(C)(C)NC(C)(C)C2)cc(OC)c1	0.02	0.32	Dose-dependent effect	Dose-dependent effect	Active
CC1(C)C=C(/C=C/c2cc(O)cc(O)c2)CC(C)(C)N1[O]	–	0.92	Dose-dependent effect	Dose-dependent effect	Active
COc1cc(/C=C/C2=CC(C)(C)N(O)C(C)(C)C2)cc(OC)c1	0.28	–	–	–	–
Oc1ccc(/C=C/c2cc(O)cc(O)c2)cc1	1.3	1	Dose-dependent effect	Dose-dependent effect	Active
CC1(C)C=C(/C=C/c2cc(O)cc(O)c2)CC(C)(C)N1O	0.62	–	–	–	–
COc1cc(OC)cc(C2=C(c3cc(OC)cc(OC)c3)C(C)(C)NC2(C)C)c1	–	–	Dose-dependent effect	Dose-dependent effect	Active
COc1cc(/C=C/C2=CC(C)(C)N([O])C(C)(C)C2)cc(OC)c1	–	0.2	Dose-dependent effect	Dose-dependent effect	–
